Experiments:
[1] = molecular target: GABA-A receptor; anion channel; assay: Binding affinity against Diazepam insensitive (DI) Gamma-aminobutyric acid A receptor; format: protein-complex assay, Rattus norvegicus
[2] = molecular target: GABA-A receptor; anion channel; assay: Binding affinity against Diazepam sensitive (DS) Gamma-aminobutyric acid A receptor; format: protein-complex assay, Rattus norvegicus
Method in brief: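 [3H]Ro15-4513 displacement (~2 nM final) on washed cerebellar membranes from adult male Sprague-Dawley rats, ~100 µg tissue, 0.2 M NaCl, 50 mM Tris citrate pH 7.8. DI binding has 10 µM diazepam added. DS binding is total minus DI. Nonspecific binding uses 10 µM Ro15-1788.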

Compound | Ki [1] | IC50 [2]
CN1Cc2c(CO)ncn2-c2ccc(Cl)cc2C1=O | > 1000 nM | > 1000 nM
CCOCc1ncn2c1CN(C)C(=O)c1cc(Cl)ccc1-2 | > 1000 nM | > 500 nM
COc1cccc(-n2[nH]c3c(cnc4ccccc43)c2=O)c1 | 26 nM | 
O=c1c2cnc3ccc(Cl)cc3c2[nH]n1-c1ccccc1 | 5.1 nM | 
COc1ccc2c(c1)ncc1c(=O)n(-c3ccccc3)[nH]c12 | 1.9 nM | 
COc1ccc2ncc3c(=O)n(-c4ccccc4)[nH]c3c2c1 | 47 nM | 
COc1ccc(-n2nc3c4cc(Cl)ccc4[nH]cc-3c2=O)cc1 | 1.9 nM | 
COc1ccc(-n2nc3c4ccc(OC)cc4[nH]cc-3c2=O)cc1 | 10 nM | 
CCOC(=O)c1ncn2c1CN(C)C(=O)c1cc(OCC)ccc1-2 | 40.9 nM | 7.07 nM
CCc1ncn2c1CN(C)C(=O)c1cc(Cl)ccc1-2 | > 1000 nM | > 500 nM
CCCCC(=O)c1ncn2c1CN(C)C(=O)c1cc(Cl)ccc1-2 | > 1000 nM | > 500 nM
CC(=O)c1ncn2c1CN(C)C(=O)c1cc(Cl)ccc1-2 | > 1000 nM | > 1000 nM
CN1Cc2c(CCl)ncn2-c2ccc(Cl)cc2C1=O | > 1000 nM | > 500 nM
CCCCCc1ncn2c1CN(C)C(=O)c1cc(Cl)ccc1-2 | > 1000 nM | > 1000 nM
COCc1ncn2c1CN(C)C(=O)c1cc(Cl)ccc1-2 | > 1000 nM | 514 nM
COc1ccc(-n2nc3c4ccccc4[nH]cc-3c2=O)cc1 | 9.3 nM | 
CCOC(=O)c1ncn2c1CN(C)C(=O)c1cc(OC)ccc1-2 | 23.8 nM | 2.47 nM
CC(C)N(Cc1ncn2c1CN(C)C(=O)c1cc(Cl)ccc1-2)C(C)C | > 1000 nM | > 1000 nM
CCN(CC)Cc1ncn2c1CN(C)C(=O)c1cc(Cl)ccc1-2 | > 1000 nM | > 1000 nM
O=C1C2C=Nc3ccccc3C2=NN1c1ccccc1 (configuration not stated) [CGS-8216] | 46 nM | 
